Like-named read-outs stand apart in the source and are kept apart here. Where only a bound is given, the exact number is not on record here.

The format of data set [1] is in vivo, human (healthy adult subjects). The essentials:
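Single-centre, open-label, two-period study in healthy adults. Everolimus 0.75 mg given as a single dose alone on Period 1 Day 1. Blood concentrations gave Cmax, AUCinf, Tmax (median), C12 and t1/2. Natural-log parameters were compared by repeated-measures analysis.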

The conditions of data set [2]: cited from earlier work.
The format of data set [3] is in vivo, human (healthy adult subjects). The source holds these as a separate data set.
For data set [4] the following is noted: 2 mg single-dose sirolimus with ketoconazole 200 mg BID at steady state; cited from earlier work.
The next data set concerns P-gp. Conditions: cited from earlier work.
The conditions of data set [5]: digoxin with the 3D regimen; cited from earlier work.
For data set [6] the following is noted: cited from earlier work. This is another data set of the same source.
[7] abbreviates: everolimus co-administered with the 3D regimen vs alone.
Where [8] appears, read: sirolimus 2 mg single dose alone, Period 1 Day 1, N = 11, blood, geometric mean (geometric %CV).
The mark [9] stands for this setting: sirolimus co-administered with the 3D regimen vs alone.

In general, AUC(0-inf) refers to the area under the concentration-time curve extrapolated to infinity. Higher therefore signals more exposure. Usually half-life stands for how long it takes for the measured level to halve. Consider `CO[C@H]1C[C@@H]2CC[C@@H](C)[C@@](O)(O2)C(=O)C(=O)N2CCCC[C@H]2C(=O)O[C@H]([C@H](C)C[C@@H]2CC[C@@H](OCCO)[C@H](OC)C2)CC(=O)[C@H](C)/C=C(\C)[C@@H](O)[C@@H](OC)C(=O)[C@H](C)C[C@H](C)/C=C/C=C/C=C/1C` [Everolimus, everolimus], for which, in data set [1] (setting [7]), the “increase in AUCinf” value turned out to be 27 fold, the “increase in Cmax” value is on record as 4.7 fold and the “increase in t 1/2” value is reported as 2.8 fold. In data set [1] (everolimus in the presence of the 3D regimen vs alone), the “delay in Tmax” value turned out to be 1 h. Besides, in data set [1] (human, blood, 0.75 mg), the total exposure AUC(0-inf) is 41.9 ng·h/mL, the Cmax amounted to 3.33 ng/mL and the concentration at 12 h was determined as 0.513 ng/mL. Moreover, the half-life in data set [1] (human, blood, 0.75 mg, t 1/2, everolimus 0.75 mg single dose alone, Period 1 Day 1, N = 12, blood, harmonic mean (pseudo-standard deviation)) was 42 h. For the same compound, the half-life in data set [2] (everolimus) was about 30 h.
For `CO[C@H]1C[C@@H]2CC[C@@H](C)[C@@](O)(O2)C(=O)C(=O)N2CCCC[C@H]2C(=O)O[C@H]([C@H](C)C[C@@H]2CC[C@@H](O)[C@H](OC)C2)CC(=O)[C@H](C)/C=C(\C)[C@@H](O)[C@@H](OC)C(=O)[C@H](C)C[C@H](C)/C=C/C=C/C=C/1C` [Sirolimus, sirolimus], the half-life in data set [3] (human, blood, 2 mg, t 1/2, sirolimus 2 mg single dose alone, Period 1 Day 1, N = 11, blood, harmonic mean (pseudo-standard deviation)) is 96 h. Further, the AUC(0-inf) in data set [3] (human, blood, oral, 2 mg) was determined as 178 ng·h/mL. Also, in data set [3] (setting [8]), the C24 was 1.14 (29) ng/m and the Cmax is on record as 6.66 (33) ng/ml. Further, in data set [3] (sirolimus 2 mg single dose alone, Period 1 Day 1, N = 11, blood, harmonic mean (pseudo-standard deviation)), the “t 1/2” value is 96.3 (15) h. Besides, the Tmax in data set [3] (sirolimus 2 mg single dose alone, Period 1 Day 1, N = 11, blood, median (range)) is given as 2.5 (1.5–4.0) h. Besides, in data set [3] (setting [9]), the “increase in dose-normalized AUCinf” value came to 38 fold, the “increase in dose-normalized Cmax” value is listed as 6.4 fold and the “increase in t 1/2” value is 2.6 fold. Besides, the “delay in Tmax” value in data set [3] (sirolimus in the presence of the 3D regimen vs alone) is listed as 3.5 h. Also, the “increase in Cmax” value in data set [4] is given as 4.3 fold. In addition, the half-life result in data set [2] (sirolimus) is given as “approximately 62 h”.
Turning to `COc1c(-c2ccc3cc(NS(C)(=O)=O)ccc3c2)cc(-n2ccc(=O)[nH]c2=O)cc1C(C)(C)C` [dasabuvir], the “P-gp inhibition (in vitro data)” value in the data set on P-gp is listed as “potential inhibitors of P‐gp”.
As to `C[C@H]1O[C@@H](O[C@H]2[C@@H](O)C[C@H](O[C@H]3[C@@H](O)C[C@H](O[C@H]4CC[C@@]5(C)[C@H](CC[C@@H]6[C@@H]5C[C@@H](O)[C@]5(C)[C@@H](C7=CC(=O)OC7)CC[C@]65O)C4)O[C@@H]3C)O[C@@H]2C)C[C@H](O)[C@@H]1O` [digoxin], in data set [5], the “increase in AUC” value is at most 16% and the “increase in Cmax” value is listed as at most 16%.
Regarding `Cc1ncc2n1-c1ccc(Cl)cc1C(c1ccccc1F)=NC2` [midazolam], the “increase in AUC” value is 5.3 fold in data set [6] (midazolam co-administered with boceprevir) and 26.9 fold in data set [6] (midazolam co-administered with tipranavir/ritonavir).
For the compound `Cc1cnc(C(=O)N[C@H]2CCCCC/C=C\[C@@H]3C[C@@]3(C(=O)NS(=O)(=O)C3CC3)NC(=O)[C@@H]3C[C@@H](Oc4nc5ccccc5c5ccccc45)CN3C2=O)cn1` [paritaprevir], the “P-gp inhibition (in vitro data)” value in the data set with P-gp is given as “potential inhibitors of P‐gp”.
On to `CC(C)c1nc(CN(C)C(=O)N[C@H](C(=O)N[C@@H](Cc2ccccc2)C[C@H](O)[C@H](Cc2ccccc2)NC(=O)OCc2cncs2)C(C)C)cs1` [ritonavir], for which the “P-gp inhibition (in vitro data)” value with P-gp is “potential inhibitors of P‐gp”.

The values are drawn from article PMC9683076 (Pharmacology Research & Perspectives, 2022).
